Most compounds without a hit are left out; they make up all but 1.7% or so of the library.
STEP block: STEP (human) phosphatase inhibition; P54829; 360,000 tested, 0.25% active; inhibition, % at 20 µM; recombinant STEP, OMFP fluorogenic substrate, fluorescence;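 active means inhibition at 20 µM, scaled per plate between control wells, above about 37%, limit read from the data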;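 further: 0% = DMSO with enzyme and substrate and 100% = substrate only without enzyme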
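Measure: Control-normalized % inhibition with plate pattern correction | Test system: STEP phosphatase, cell-free reaction | Medium: pH 6.0 Bis-Tris with DTT and Tween 20 | Technique: Fluorescence, 480/540 nm | Times: Reaction 20 min, ambient temperature | Doses: Single compound dose of 20 µM, 1% DMSO final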
Scp1 inh: Scp-1 (human) phosphatase inhibition; Q9GZU7; Recombinant Scp1, phosphopeptide, malachite green phosphate absorbance; inhibition, % at 20 µM; 340,000 tested, 0.88% active; AID 493091;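 active means inhibition above about 50% at 20 µM, limit read from the data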;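 further: plate controls were DMSO wells with enzyme for no effect and wells lacking enzyme for full effect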
Target sequence (Q9GZU7 76-261 limits assumed): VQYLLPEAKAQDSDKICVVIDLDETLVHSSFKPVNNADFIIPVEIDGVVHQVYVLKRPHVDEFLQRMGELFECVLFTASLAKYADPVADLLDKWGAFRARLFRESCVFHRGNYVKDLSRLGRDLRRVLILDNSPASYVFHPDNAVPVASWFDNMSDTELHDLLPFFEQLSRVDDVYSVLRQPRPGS
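Test system: SCP-1 phosphatase catalytic domain, residues 76-261 | Compound dosing: One concentration, 20 µM, with 1.0% DMSO | Schedule: 45 min room-temperature reaction, 5 min colour, 30 min stabiliser | Detection: Absorbance at 630 nm | Read-out basis: % inhibition of SCP-1 phosphate liberation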
DSG3 Ab inh: inhibitors of pemphigus antibody binding to human desmoglein-3; P32926; DSG3-coupled beads, scFv-anti-DSG3-GFP binding, flow cytometry; hits give low values; binding (percent of control), % at 10 µM; 310,000 tested, 0.48% active; AID 588358;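 active means binding more than 3 SD below its plate's average and above zero; inconclusive means below that plate limit but binding exactly zero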;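 further: hits lower antibody fragment binding to DSG3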
SUMO1-SIM PPI: SUMO1-SIM interaction modulation | SUMO1 binding to a labelled peptide, TR-FRET, 1 h | 360,000 tested, 0.33% active | AID 602429 | inhibition, % at 20 µM | P63165; in the data active means inhibition above about 37%
Target sequence (P63165 whole entry, looked up): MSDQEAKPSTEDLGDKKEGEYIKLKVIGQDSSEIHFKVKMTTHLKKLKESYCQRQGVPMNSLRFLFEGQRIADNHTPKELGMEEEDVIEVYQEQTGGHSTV
LMPTP block: blocks human LMPTP phosphatase. 360,000 tested, 0.22% active. P24666. inhibition, % at 20 µM. AID 651560. recombinant LMPTP-A, OMFP fluorogenic substrate, fluorescence intensity;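 active means compounds that cut the enzyme signal by at least half of the control window in the single-dose screen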;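 further: plate controls were DMSO wells with enzyme plus substrate for no effect and substrate without enzyme for full effect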
Target sequence (P24666 whole entry, looked up): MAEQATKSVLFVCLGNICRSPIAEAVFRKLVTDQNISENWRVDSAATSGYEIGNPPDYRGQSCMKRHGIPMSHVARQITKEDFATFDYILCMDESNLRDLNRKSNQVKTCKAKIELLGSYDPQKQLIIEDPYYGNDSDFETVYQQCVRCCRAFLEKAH
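Test system – LMPTP-A enzyme · Amount – LMPTP-A at 0.625 nM final in the reaction · Buffer or medium – Bis-Tris pH 6.0, DTT, detergent · Reagent – OMFP 400 µM · Doses – single 20 µM dose · Schedule – reaction 50 min, room temperature, dark · Detection – fluorescence intensity of OMFP turnover product · Evaluation – percent inhibition versus substrate-only and uninhibited controls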
Numbers without * were called inactive; ? = inconclusive; · = not tested or not shown.

SMILES	STEP block	Scp1 inh	DSG3 Ab inh	SUMO1-SIM PPI	LMPTP block
CN1CCCC1CCOC(C)(c1ccccc1)c1ccc(Cl)cc1 (configuration not stated)	0	-4	109	-9	-1
Cc1cc(/C=C2\C(=O)NC(=O)N(Cc3ccco3)C2=O)c(C)n1-c1ccc(O)cc1	-2	21	105	14	7
CCCCCCCCn1sccc1=O	1	-6	87*	2	-4
COC(=O)C1=C(c2ccc(OC)c(OC)c2)C[C@@H]2CC[C@H]1N2C(=O)N1CCC(O)CC1	0	-3	103	0	0
COc1nc(NCC2CCCO2)nc(N2CC3CC(C2)c2cccc(=O)n2C3)n1 (configuration not stated)	0	-4	97	0	-1
Cc1cc(N(CCCl)CCCl)ccc1C=NNC(=O)Cc1cc(=O)oc2cc(O)ccc12	-4	7	123	0	-1
O=c1[nH]c(=S)n(Cc2ccco2)c(O)c1C=NCc1cccs1	0	36	·	6	65*
COc1ccc(-c2nc3ccccc3c(=O)n2-c2nccs2)cc1	-5	-9	89	42*	-1
C[n+]1c(-c2ccccc2)cc(CCCCc2cc(-c3ccccc3)[n+](C)c(-c3ccccc3)c2)cc1-c1ccccc1	4	47	·	-30	50*
CCCCCCCCc1ccc(O)cc1	0	-6	110	7	2
CC(C)CNC(=O)c1c(N)n(Cc2ccc3c(c2)OCO3)c2nc3ccccc3nc12	-3	-5	·	46*	6
O=C1NC(=O)C(=Cc2ccco2)C(=O)N1	50*	28	98	8	11
NC(N)=N/N=C/c1ccc(N(c2ccccc2)c2ccccc2)cc1	13	-1	101	100*	4
O=C1CC[C@@]2(O)[C@H]3Cc4ccc(O)c5c4[C@@]2(CCN3CC2CC2)[C@H]1O5	-3	-6	106	-3	-1
CN(C)C1C(=O)C(C(N)=O)=C(O)C2(O)C(=O)C3=C(O)c4c(O)cccc4C(C)(O)C3C(O)C12 (configuration not stated)	6	16	113	8	52*
Clc1ccc(C(c2ccc(Cl)cc2)n2cc[n+](CC(OCc3ccc(Cl)cc3Cl)c3ccc(Cl)cc3Cl)c2)cc1 (configuration not stated)	8	-1	142	80*	32
CCOP(=O)(OCC)C(NC(=O)c1cccc([N+](=O)[O-])c1)C(Cl)(Cl)Cl (configuration not stated)	-1	-5	83*	-15	-1
Nc1c(C(=O)NC2CCCC2)c2nc3ccccc3nc2n1CC1CCCO1 (configuration not stated)	0	6	106	41*	8
CN(C)c1ccc(/C=C2\C(=O)NC(=O)N(Cc3ccc(F)cc3)C2=O)cc1	-1	-1	117	4	0
O=C(O)CCC(=O)NCCC1=c2ccccc2=N/C1=C\c1c(O)n(Cc2ccc(F)cc2)c(=S)[nH]c1=O	-2	92*	67*	23	0
CCOC(=O)[C@]1(C#N)[C@@H]2C=CC(C(C)=O)=CN2[C@@H](C(N)=O)[C@@H]1c1ccsc1	4	-5	113	67*	0
CN(C)S(=O)(=O)c1cc(NC(=O)COC(=O)Cc2ccccc2)ccc1Cl	-2	0	88*	6	-1
CC1(C)COC(Nc2ccc(Cl)cc2)=N1	0	5	·	-1	0
C[C@]12CC[C@H](O)C[C@H]1CC[C@@H]1[C@@H]2C[C@@H](O)[C@]2(C)[C@@H](C3=CC(=O)OC3)CC[C@]12O	-4	-6	114	-1	-2
COc1ccc(OC)c(N2C(=O)NC(=O)/C(=C/c3ccc([N+](=O)[O-])s3)C2=O)c1	5	5	96	47*	4
SMILES	STEP block	Scp1 inh	DSG3 Ab inh	SUMO1-SIM PPI	LMPTP block
CCOC(=O)[C@]12Cc3cc(Cl)ccc3[C@H]1N(C1CCCCC1)C(=O)c1cc(OC)ccc12	·	·	·	16	3
Cc1cc(/C=C2\C(=O)NC(=O)N(c3ccc(Cl)cc3)C2=O)c(C)n1-c1sc2c(c1C#N)CCCC2	5	-2	97	49*	2
O=C(O)C1C(C(=O)O)C2(Cl)C(Cl)=C(Cl)C1(Cl)C2(Cl)Cl (configuration not stated)	10	-15	98	22	65*
O=C1NC(=O)C(=Cc2ccc(-c3ccc(F)cc3O)o2)C(=O)N1	1	95*	102	6	-1
CC[N+]12CCC(CC1)C(=C(c1ccccc1)c1ccccc1)C2	-2	9	103	1	-2
CC1CN(c2ccc([N+](=O)[O-])c(N3CCCCC3)c2)CCN1 (configuration not stated)	-2	-4	91	-25	0
COCCCn1c(N)c(C(=O)OCCOC)c2nc3ccccc3nc21	1	-9	99	34	2
CC12CC(=O)C3C(CCC4CC=CCC43C)C1CCC2=O (configuration not stated)	1	-8	91	3	0
CCOC(=O)c1c(-n2c(C)cc(/C=C3\C(=O)NC(=O)N(C)C3=O)c2C)sc2c1CCCC2	0	0	103	35	3
C#C[C@]1(O)CC[C@H]2[C@@H]3CCC4=Cc5nc6nc7ccccc7n6cc5C[C@]4(C)[C@H]3CC[C@@]21C	2	14	63*	-12	8
Cc1ccc2c(c1)N(C(=O)CCC(=O)N1CCC3(CC1)OCCO3)CCO2	1	-4	105	4	-1
CC(C)CNc1c2c(nc3ccccc13)CCC2	0	-3	88	39*	25
O=C(Nc1ccc(Br)cc1)c1nn(C23CC4CC(CC(C4)C2)C3)cc1Br	4	-7	101	2	3
CN(C)S(=O)(=O)c1cc(NC(=O)C[N+]23CCN(CC2)CC3)ccc1Cl	-2	-3	103	-4	-1
O=C1NC(=O)N(Cc2ccc(F)cc2)C(=O)/C1=C\c1ccoc1	15	64*	104	33	11
O=C1NC(=S)N(c2ccc(F)cc2)C(=O)/C1=C\c1ccoc1	42*	74*	85	75*	46
Cc1ccc(-n2c(C)cc(/C=C3/C(=O)NC(=O)N(Cc4ccco4)C3=O)c2C)cc1	2	9	83	1	2
Cc1ccc(N2C(=O)NC(=O)/C(=C\c3ccoc3)C2=O)cc1	1	11	98	3	0
O=C1C(=O)c2ccccc2-c2ccccc21	36*	-9	100	32	51*
